# High-throughput results: PubChem BioAssay, Johns Hopkins Ion Channel Center
# TRPC4 agonist = opens the mouse TRPC4 cation channel. Q9QUQ5. HEK293 TRPC4beta/mu-opioid, Fluo4 calcium fluorescence; stronger effect = higher value. B-score at 10 µM. 0.49% of 310,000 active. AID 2237;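 active = B-score above 5 SD of library B-scores, and initial fluorescence ratio not above library mean plus 5 SD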;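 also: positive B-score marks a calcium rise read as TRPC4 activation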
#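 System: HEK293 cells stably co-expressing mouse TRPC4beta and mu-opioid receptor; Schedule: Fluo4 dye loading 45 min at room temperature, 110 s recording; Detection: Fluo4 fluorescence, kinetic; Evaluation: B-scored integrated calcium fluorescence ratio; Controls: buffer (low) and maximal DAMGO (high).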
# TRPC4 potent = allosteric potentiators of mouse TRPC4 channel. Q9QUQ5. AID 2227. HEK293 TRPC4beta/mu-opioid, DAMGO EC20, Fluo-4 Ca2+ flux; stronger effect = higher value. 0.42% of 310,000 active. B-score at 10 µM;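 active = B-score of calcium response area above 5 SD of library B-scores, with initial fluorescence ratio within 5 SD of library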
# TRPC4 block = TRPC4 (mouse) channel inhibition; Q9QUQ5; HEK293 TRPC4beta/mu-opioid, DAMGO-evoked Fluo4 calcium flux; stronger effect = lower value; B-score at 10 µM; 0.39% of 300,000 active;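 active = B-score over 3 SD under the library average, no early fluorescence shift, positive overall ratio signal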
#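 Assay system – HEK293 line stably carrying TRPC4beta and mu-opioid receptor · Doses – single dose · Detection – Fluo4 calcium-dye fluorescence, kinetic read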
# TRPC6 activator = mouse TRPC6 channel activation; Q61143; HEK293-TRPC6 membrane potential dye fluorescence; stronger effect = higher value; B-score at 10 µM; 0.13% of 310,000 active; AID 2550;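 active = B-score of the integrated fluorescence ratio above library mean plus 3 SD, and starting fluorescence ratio within library mean plus 5 SD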;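 also: higher score means more depolarization so channel activation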
# Target sequence (Q61143 whole entry, looked up): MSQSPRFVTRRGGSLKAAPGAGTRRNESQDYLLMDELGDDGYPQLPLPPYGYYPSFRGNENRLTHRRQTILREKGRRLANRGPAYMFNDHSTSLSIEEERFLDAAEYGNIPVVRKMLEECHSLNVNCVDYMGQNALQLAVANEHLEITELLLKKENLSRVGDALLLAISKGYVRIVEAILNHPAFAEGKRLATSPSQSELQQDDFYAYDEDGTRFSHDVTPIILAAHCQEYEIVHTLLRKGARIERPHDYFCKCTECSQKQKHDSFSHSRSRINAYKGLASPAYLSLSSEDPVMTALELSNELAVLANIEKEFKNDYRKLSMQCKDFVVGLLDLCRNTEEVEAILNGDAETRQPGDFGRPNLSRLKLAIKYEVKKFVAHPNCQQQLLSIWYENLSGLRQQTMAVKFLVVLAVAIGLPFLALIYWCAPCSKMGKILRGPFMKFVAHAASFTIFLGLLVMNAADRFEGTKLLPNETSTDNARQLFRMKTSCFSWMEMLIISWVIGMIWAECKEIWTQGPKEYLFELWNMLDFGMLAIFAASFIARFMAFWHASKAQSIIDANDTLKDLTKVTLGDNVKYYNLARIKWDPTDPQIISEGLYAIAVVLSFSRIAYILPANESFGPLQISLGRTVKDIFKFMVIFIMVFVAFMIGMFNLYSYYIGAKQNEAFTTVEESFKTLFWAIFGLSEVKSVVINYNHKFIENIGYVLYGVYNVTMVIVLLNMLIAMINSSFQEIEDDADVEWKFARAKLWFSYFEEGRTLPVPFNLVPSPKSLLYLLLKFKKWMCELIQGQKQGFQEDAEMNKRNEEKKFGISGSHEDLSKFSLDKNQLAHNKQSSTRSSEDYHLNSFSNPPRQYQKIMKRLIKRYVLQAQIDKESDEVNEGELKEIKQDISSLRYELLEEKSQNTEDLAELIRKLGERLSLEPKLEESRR
# TRPC6 inhibitor = blocks the mouse TRPC6 cation channel | Q61143 | HEK293-TRPC6, membrane potential dye, ACh-evoked depolarization; stronger effect = lower value | B-score at 10 µM | 1.1% of 310,000 active | AID 2553;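 active = B-score under library mean minus 3 SD, initial fluorescence not abnormally high, positive integrated signal ratio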;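 also: B-score derived from integrated fluorescence ratio over the kinetic read; more negative B-score means stronger inhibition of depolarization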
# TRPC4 sel inh 2 = second selectivity test of TRPC6 inhibitors: effect on mouse TRPC4. shares compounds with TRPC6 inhibitor. AID 2776. HEK293 TRPC4/MOR, membrane potential dye fluorescence; channel activated by saturating DAMGO dose. 42% of 920 active. inhibition, % at 10 µM;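 active = compounds whose fluorescence signal differed from control wells by over 3 SD, either direction, in both duplicate plates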
# TRPC4 spec = selectivity of TRPC6 inhibitors: effect on mouse TRPC4; 61% of 920 active; HEK293 TRPC4/mu-opioid, membrane potential fluorescence; shares compounds with TRPC6 inhibitor; activity change, negative = inhibition, % at 10 µM;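 active = rise or fall in signal beyond 3 SD of buffer-only wells in both replicate plates, either sign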;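 also: integrated kinetic ratio of fluorescence range over baseline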
# HEK293 MPD ctr 2-1 = second check of TRPC6 inhibitor effects in parental HEK293 cells; shares compounds with TRPC6 inhibitor; parental HEK293 membrane potential dye fluorescence; maximal acetylcholine challenge after compound addition; signal change vs control, % at 10 µM; 31% of 920 active; AID 2779;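 active = membrane potential signal moving either way by over 3 SD of the maximum-effect control, in both duplicate plates, meaning non-specific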
# HEK293 MPD ctr-1 = checks TRPC6 inhibitor effects in parental HEK293 cells | shares compounds with TRPC6 inhibitor | parental HEK293 membrane potential dye fluorescence | membrane potential signal change, % at 10 µM | 60% of 920 active | AID 2780;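 active = membrane potential signal shifting up or down by more than 3 SD of buffer-only wells, on both duplicate plates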
# HEK293 MPD ctr-2 = checks TRPC6 modulator effects in parental HEK293 cells. shares compounds with TRPC6 inhibitor. membrane potential dye fluorescence. membrane potential signal change, % at 10 µM. 51% of 2,400 active. AID 488924;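 active = membrane potential signal moves up or down beyond 5 SD from buffer-only wells, on both duplicate plates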
# HEK293 MPD ctr 2-2 = parental HEK293 nonspecific activity of TRPC6 modulators, second screen | shares compounds with TRPC6 inhibitor | membrane potential dye fluorescence; after compound, maximal acetylcholine stimulation | inhibition, % at 10 µM | 14% of 2,400 active | AID 488926;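 active = membrane potential signal drops by more than 5 SD from the mean control signal, in both duplicate plates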
# TRPC4 ctr mod = mouse TRPC4 off-target activity of TRPC6 modulators. AID 488927. 69% of 2,400 active. HEK293 TRPC4/mu-opioid, membrane potential fluorescence. shares compounds with TRPC6 inhibitor. percent change from control (negative = decrease, positive = increase), % at 10 µM;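 active = membrane potential signal moved up or down beyond 5 SD of buffer control wells, in both duplicate plates, actives on both sides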
# TRPC4/MOR inh 2 = second selectivity test of TRPC6 modulators against mouse TRPC4; inhibition, % at 10 µM; shares compounds with TRPC6 inhibitor; 55% of 2,400 active; HEK293 TRPC4/mu-opioid, membrane potential dye fluorescence; stimulated with maximal-effect DAMGO; AID 488928;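 active = drop in membrane potential signal beyond 5 SD of the control wells in both duplicate plates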;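 also: TRPC4 counter screen for TRPC6 hits run under conditions tuned for TRPC6 not TRPC4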
# TRPC6 block conf = mouse TRPC6 inhibitor confirmation | shares compounds with TRPC6 inhibitor | HEK293-TRPC6, membrane potential dye, ACh-evoked depolarization | inhibition, % at 10 µM | 43% of 3,300 active | AID 488960;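 active = fluorescence ratio falls more than 5 SD below the full-stimulation control mean, in both duplicate runs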;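 also: integrated fluorescence ratio of peak minus minimum over baseline after agonist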
# TRPC6 act conf = mouse TRPC6 activator confirmation | shares compounds with TRPC6 inhibitor | HEK293-TRPC6 membrane potential dye fluorescence, FDSS | activation, % at 10 µM | 11% of 2,800 active;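 active = ratio signal rise beyond 5 SD above unstimulated control wells' mean, seen in both duplicate runs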
# A number is an active result; i = inactive; nt = no result shown. The list is not random: actives were taken first. Their share in the collection is about 2.3%.
SMILES,TRPC4 agonist,TRPC4 potent,TRPC4 block,TRPC6 activator,TRPC6 inhibitor,HEK293 MPD ctr-2,HEK293 MPD ctr 2-2,TRPC4 ctr mod,TRPC4/MOR inh 2,TRPC6 block conf,TRPC6 act conf,others
CCC(=O)c1ccc(OCC(=O)Nc2ccccc2N2CCCCC2)cc1,i,i,i,i,i,nt,nt,nt,nt,nt,nt,
CCOC(=O)c1sc2nc(C)nc(NCc3ccc(F)cc3)c2c1C,i,i,i,i,i,nt,nt,nt,nt,nt,nt,
Cc1nc2ccc(NC(=O)c3ccc(Cl)c(S(=O)(=O)N(C)c4ccccc4)c3)cc2s1,i,i,i,i,-5.07,i,i,-26.5%,i,i,i,
CCCNC(=O)Cn1c(=O)/c(=C\c2ccc(-c3cccc([N+](=O)[O-])c3)o2)s/c1=C\C(=O)C(C)(C)C,i,i,i,i,i,nt,nt,nt,nt,nt,nt,
CCn1ccnc1CN(C)C(=O)c1cc(COc2ccccc2SC)on1,i,i,i,i,-7.5,nt,nt,nt,nt,i,nt,TRPC4 sel inh 2=i;TRPC4 spec=4.0%;HEK293 MPD ctr 2-1=i;HEK293 MPD ctr-1=7.0%
COc1cccc(CNC(=O)CCC2CCCN(c3cc(C)nc(N4CCCC4)n3)C2)c1 (stereo not given),i,i,i,i,-6.1,i,i,-9.0%,43%,48%,i,
CN1\C(=C/C=C/C=C/C=[N+](C)C)C(C)(C)c2ccccc21,i,i,i,i,-5.2,533%,i,-20%,32%,48%,i,
COc1ccc(-c2csc(N(CCCN(C)C)C(=O)c3ccccc3Cl)n2)cc1,i,i,i,i,-7.9,nt,nt,nt,nt,59%,i,TRPC4 sel inh 2=37%;TRPC4 spec=i;HEK293 MPD ctr 2-1=i;HEK293 MPD ctr-1=i
COc1ccc(C(CNC(=O)C2CC2)N(C)C)cc1 (stereo not given),i,i,i,i,i,nt,nt,nt,nt,nt,nt,
COc1ccc(NC(=O)CCC(=O)c2ccc(C(C)C)cc2)cc1,i,i,i,i,i,nt,nt,nt,nt,nt,nt,
CCSc1ccc2cc(OC)ccc2[n+]1CC,i,i,i,i,-7.61,nt,nt,nt,nt,61.5%,i,TRPC4 sel inh 2=76.0%;TRPC4 spec=-20.9%;HEK293 MPD ctr 2-1=39.0%;HEK293 MPD ctr-1=-313.5%
CCC(C(=O)NC1CCCCC1)n1c(SCc2cccc(F)c2)nc2ccncc21 (stereo not given),i,i,i,i,-5.06,i,i,i,i,i,i,
CNC(=O)N(O)C1N(/N=C/c2cc(Br)ccc2O)C(=S)SC1(C)C (stereo not given),i,i,i,i,-6.7,nt,nt,nt,nt,i,i,TRPC4 sel inh 2=i;TRPC4 spec=-12%;HEK293 MPD ctr 2-1=i;HEK293 MPD ctr-1=-212%
S=c1[nH]nc(Cc2ccccc2)n1Cc1ccco1,i,i,i,i,-8.3,nt,nt,nt,nt,65%,i,TRPC4 sel inh 2=i;TRPC4 spec=i;HEK293 MPD ctr 2-1=14%;HEK293 MPD ctr-1=i
CCCCN(C)CCCNC(=O)c1cn(CC)c2ccc(S(=O)(=O)N3CCc4ccccc4C3)cc2c1=O,i,i,i,i,-6.9,nt,nt,nt,nt,i,i,TRPC4 sel inh 2=52%;TRPC4 spec=-18%;HEK293 MPD ctr 2-1=i;HEK293 MPD ctr-1=-160%
COc1ccc(/C=C(\C#N)c2nc3ccccc3[nH]2)cc1O,i,i,i,i,i,nt,nt,nt,nt,nt,nt,
CC(C)OCCOc1ccc2oc(-c3ccco3)cc(=O)c2c1,i,i,i,i,i,nt,nt,nt,nt,nt,nt,
